Where two headings read alike, the source gives them in different places.
Legend:
[1] = rat, in vivo
[2] = test system: AML patient cells (bulk, CD34+, CD34+CD38−, CD34+CD38+); assay: Apoptosis; format: cell-based; details: Homo sapiens, 24 h
Outline: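 Fresh peripheral blood came from AML patients with blasts of 95% or higher. Mononuclear cells were isolated on Ficoll-Hypaque and cultured in RPMI 1640 with 10% heat-inactivated FCS, 2mM glutamine and penicillin/streptomycin, on murine MS-5 stromal cells. Cells were stained for CD45, CD34, CD38 and annexin V Cy5, with leukemic cells gated as CD45+. Flow cytometry gave % annexin V+ cells, and EC50 was derived across test compound concentrations. Representative of two patients' samples.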

[3] = beagle, dog, in vivo
Sprague-Dawley rats [4] = assay: 7-day repeat dose i.v. rat toxicology comparison study; details: MRx102 3.0 mg/kg/day or triptolide 0.3 mg/kg/day i.v.
[5] = as above; details: both, Sprague-Dawley, rat, in vivo, iv
in vivo = details: rat
[6] = test system: AML patient cells (bulk, CD34+, CD34+CD38−, CD34+CD38+); assay: Viable cell count in AML patients' samples, flow cytometry; format: cell-based; details: Homo sapiens, 24 h
Outline: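 AML patient peripheral blood (blasts 95% or higher) was Ficoll-Hypaque purified and cultured in RPMI 1640 with 10% heat-inactivated FCS, 2mM glutamine and penicillin/streptomycin, cocultured with murine MS-5 stromal cells. Leukemic cells were gated CD45+ and subdivided by CD34/CD38. Viable counts came from CountBright beads on annexin V/7-AAD-negative events by flow cytometry. EC50 was derived across test compound concentrations. Representative of two patients' samples.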

[7] = MTD following a single i.v. injection in rats; details: Sprague Dawley, rat, in vivo, iv
[8] = test system: MV4–11 human AML cell line; assay: In vitro cytotoxic activity, Alamar Blue viability assay; format: cell-based
Sprague-Dawley rats [9] = details: rat, in vivo, iv
[10] = female, Sprague Dawley, iv, 0.05 mg/kg/day
[11] = female, Sprague Dawley, iv, 0.15 mg/kg/day
[12] = female, Sprague-Dawley, iv, 3 mg/kg/day
[13] = male, Sprague Dawley, iv, 0.05 mg/kg/day
[14] = male, Sprague Dawley, iv, 0.15 mg/kg/day
[15] = male, Sprague Dawley, iv, 0.3 mg/kg/day
[16] = male, Sprague Dawley, iv, 0.5 mg/kg/day
[17] = male, Sprague Dawley, iv, 1.5 mg/kg/day
[18] = male, Sprague Dawley, iv, 3 mg/kg/day
[19] = male, Sprague-Dawley, iv, 1.5 mg/kg/day
[20] = male, Sprague-Dawley, iv, 3 mg/kg/day
[21] = female, Sprague Dawley, iv, 0.3 mg/kg/day

In the case of `CC(C)[C@]12O[C@H]1[C@@H]1O[C@]13[C@]1(O[C@H]1C[C@H]1C4=C(CC[C@@]13C)C(=O)OC4)[C@@H]2O` [Triptolide], the “T1/2,e of triptolide after MRx102 injection relative to after triptolide” value ([1]; Sprague-Dawley) is reported as “over 7 fold”, the “T1/2,e range” value ([1]; Sprague-Dawley) is reported as 51 to 222 min and the “AUC0-inf Median” value ([1]; both, Sprague Dawley, iv) is reported as 0.02969 µg·h/mL. For the same compound, the “Cmax Median” value ([1]; both, Sprague Dawley, iv) was 0.0238 µg/mL, the “Cmax range” value ([1]; both, Sprague Dawley, iv) was 0.00783 to 0.0411 µg/mL and the “T1/2,e Median” value ([1]; both, Sprague Dawley, iv) was 96 min. The “T1/2,e range” value ([1]; both, Sprague Dawley, iv) was 51 to 786 min, the AUC0-inf [1, 10] was 0.00814 µg·h/mL and the Cl [1, 10] was 6.1 L/h. It also gave a Cmax [1, 10] of 0.011 µg/mL, a Vz [1, 10] of 2.2 L and an AUC0-inf [1, 11] of 0.03682 µg·h/mL. It also gave a Cl [1, 11] of 4.1 L/h, a Cmax [1, 11] of 0.0486 µg/mL and a Vz [1, 11] of 1.3 L. It also gave a Cmax range ([1]; female, Sprague-Dawley, iv, 3 mg/kg) of 0.0118 to 0.0411 µg/mL, a Cmax [1, 12] of 0.0411 µg/mL and a Tmax [1, 12] of 60 min. The “T1/2,e” value [1, 13] was 10.2 min, the Vz [1, 13] was 0.2 L and the AUC0-inf [1, 14] was 0.03795 µg·h/mL. For the same compound, the C0 [1, 14] was 0.13 µg/mL, the Cl [1, 14] was 4.0 L/h and the Cmax [1, 14] was 0.0497 µg/mL. For the same compound, the “T1/2,e” value [1, 14] was 12.6 min, the Vz [1, 14] was 1.2 L and the AUC0-inf [1, 15] was 0.07592 µg·h/mL. For the same compound, the C0 [1, 15] was 0.273 µg/mL, the Cl [1, 15] was 4.0 L/h and the “T1/2,e” value [1, 15] was 14.4 min. For the same compound, the AUC0-inf [1, 16] was 0.01597 µg·h/mL, the “T1/2,e” value [1, 16] was 51 min and the AUC0-inf [1, 17] was 0.1648 µg·h/mL. For the same compound, the Cmax [1, 17] was 0.00917 µg/mL, the “T1/2,e” value [1, 17] was 786 min and the Tmax [1, 17] was 30 min. The AUC0-inf [1, 18] was 0.06612 µg·h/mL, the Cmax [1, 18] was 0.016 µg/mL and the “T1/2,e” value [1, 18] was 222 min. The AUC0-inf [1, 19] was 0.01266 µg·h/mL, the Cmax [1, 19] was 0.00783 µg/mL and the “T1/2,e” value [1, 19] was 66 min. The Cmax range ([1]; male, Sprague-Dawley, iv, 3 mg/kg) was 0.00783 to 0.0325 µg/mL, the AUC0-inf [1, 20] was 0.26969 µg·h/mL and the Cmax [1, 20] was 0.0177 µg/mL. For the same compound, the “T1/2,e” value [1, 20] was 84 min, the accumulation index [1] was “less than unity” and the EC50 ([2]; read-out: EC50 - Annexin V +, 24 h, + MS-5, Bulk) was 2.34 nM. For the same compound, the EC50 ([2]; read-out: EC50 - Annexin V +, 24 h, + MS-5, CD34+) was 2.35 nM, the EC50 ([2]; read-out: EC50 - Annexin V +, 24 h, + MS-5, CD34+38+) was 2.3 nM and the EC50 ([2]; read-out: EC50 - Annexin V +, 24 h, + MS-5, CD34+38−) was 2.37 nM. The EC50 ([2]; read-out: EC50 - Annexin V +, 24 h, Alone, Bulk) was 2.13 nM, the EC50 ([2]; read-out: EC50 - Annexin V +, 24 h, Alone, CD34+) was 2.13 nM and the EC50 ([2]; read-out: EC50 - Annexin V +, 24 h, Alone, CD34+38+) was 2.09 nM. The EC50 ([2]; read-out: EC50 - Annexin V +, 24 h, Alone, CD34+38−) was 2.14 nM, the “AUC0–24hr Median” value ([3]; iv) was 0.03483 µg·h/mL and the “AUC0–24hr Range” value ([3]; iv) was 0.0015 to 0.212 µg·h/mL. For the same compound, the “Cmax Median” value ([3]; iv) was 0.00344 µg/mL, the “Cmax range” value ([3]; iv) was 0.002 to 0.049 µg/mL and the Cmax range ([3]; female) was 0.002 to 0.0211 µg/mL. The Cmax range ([3]; male) was 0.00222 to 0.049 µg/mL, the “AUC0–24hr” value ([3]; male, iv, 0.1 mg/kg/day) was 0.02553 µg·h/mL and the Cmax ([3]; male, iv, 0.1 mg/kg/day) was 0.00222 µg/mL. For the same compound, the Tmax ([3]; male, iv, 0.1 mg/kg/day) was 120 min, the “survival of high-dose females” value (Sprague-Dawley rats [4]) was “euthanized prior to Day 7” and the NOAEL at 7 days [5] was 0.05 to 0.15 mg/kg. It also gave a clearance (in vivo; Sprague-Dawley, Cl range) of 15.5 to 102 mL/min, a Vd (in vivo; Sprague-Dawley, Vz range) of 0.2 to 2.2 L and an AUC0-inf (in vivo; both, Sprague Dawley, iv, AUC0-inf Median) of 0.0514 µg·h/mL. For the same compound, the Cmax (in vivo; both, Sprague Dawley, iv, Cmax Median) was 0.059 µg/mL, the Cmax (in vivo; both, Sprague Dawley, iv, Cmax Range) was 0.011 to 0.189 µg/mL and the half-life (in vivo; both, Sprague Dawley, iv, T1/2,e Median) was 13.2 min. For the same compound, the half-life (in vivo; both, Sprague Dawley, iv, T1/2,e Range) was 9 to 23.4 min, the Tmax (in vivo; [10]) was 15 min and the AUC0-inf (in vivo; female, Sprague Dawley, iv, 0.05 mg/kg/day, AUC0-inf) was 0.0125 µg·h/mL. The clearance (in vivo; female, Sprague Dawley, iv, 0.05 mg/kg/day, Cl) was 66.7 mL/min, the Cmax (in vivo; female, Sprague Dawley, iv, 0.05 mg/kg/day, Cmax) was 0.0154 µg/mL and the half-life (in vivo; female, Sprague Dawley, iv, 0.05 mg/kg/day, T1/2,e) was 15 min. For the same compound, the Vd (in vivo; female, Sprague Dawley, iv, 0.05 mg/kg/day, Vz) was 1.4 L, the Tmax (in vivo; [11]) was 15 min and the AUC0-inf (in vivo; female, Sprague Dawley, iv, 0.15 mg/kg/day, AUC0-inf) was 0.0721 µg·h/mL. For the same compound, the clearance (in vivo; female, Sprague Dawley, iv, 0.15 mg/kg/day, Cl) was 35 mL/min, the Cmax (in vivo; female, Sprague Dawley, iv, 0.15 mg/kg/day, Cmax) was 0.0746 µg/mL and the half-life (in vivo; female, Sprague Dawley, iv, 0.15 mg/kg/day, T1/2,e) was 19.8 min. The Vd (in vivo; female, Sprague Dawley, iv, 0.15 mg/kg/day, Vz) was 1 L, the Tmax (in vivo; [21]) was 15 min and the AUC0-inf (in vivo; female, Sprague Dawley, iv, 0.3 mg/kg/day, AUC0-inf) was 0.162 µg·h/mL. The C0 (in vivo; [21]) was 0.436 µg/mL, the clearance (in vivo; female, Sprague Dawley, iv, 0.3 mg/kg/day, Cl) was 31.7 mL/min and the Cmax (in vivo; female, Sprague Dawley, iv, 0.3 mg/kg/day, Cmax) was 0.189 µg/mL. It also gave a half-life (in vivo; female, Sprague Dawley, iv, 0.3 mg/kg/day, T1/2,e) of 23.4 min, a Vd (in vivo; female, Sprague Dawley, iv, 0.3 mg/kg/day, Vz) of 1 L and a Cmax (in vivo; female, Sprague-Dawley, iv, 0.3 mg/kg, Cmax range) of 0.011 to 0.189 µg/mL. For the same compound, the Tmax (in vivo; [13]) was 15 min, the half-life (in vivo; male, Sprague Dawley, iv, 0.05 mg/kg/day, T1/2,e) was 9 min and the Tmax (in vivo; [14]) was 15 min. The C0 (in vivo; [14]) was 0.234 µg/mL, the clearance (in vivo; male, Sprague Dawley, iv, 0.15 mg/kg/day, Cl) was 48.3 mL/min and the Cmax (in vivo; male, Sprague Dawley, iv, 0.15 mg/kg/day, Cmax) was 0.059 µg/mL. It also gave a half-life (in vivo; male, Sprague Dawley, iv, 0.15 mg/kg/day, T1/2,e) of 11.4 min, a Vd (in vivo; male, Sprague Dawley, iv, 0.15 mg/kg/day, Vz) of 0.8 L and a Tmax (in vivo; [15]) of 15 min. It also gave an AUC0-inf (in vivo; male, Sprague Dawley, iv, 0.3 mg/kg/day, AUC0-inf) of 0.101 µg·h/mL, a C0 (in vivo; [15]) of 0.383 µg/mL and a clearance (in vivo; male, Sprague Dawley, iv, 0.3 mg/kg/day, Cl) of 50 mL/min. For the same compound, the Cmax (in vivo; male, Sprague Dawley, iv, 0.3 mg/kg/day, Cmax) was 0.13 µg/mL, the half-life (in vivo; male, Sprague Dawley, iv, 0.3 mg/kg/day, T1/2,e) was 10.8 min and the Vd (in vivo; male, Sprague Dawley, iv, 0.3 mg/kg/day, Vz) was 0.8 L. For the same compound, the Cmax (in vivo; male, Sprague-Dawley, iv, 0.3 mg/kg, Cmax range) was 0.0182 to 0.13 µg/mL, the EC50 ([6]; read-out: EC50 -Cell Count, 24 h, + MS-5, Bulk) was 2.33 nM and the EC50 ([6]; read-out: EC50 -Cell Count, 24 h, + MS-5, CD34+) was 2.38 nM. It also gave an EC50 ([6]; read-out: EC50 -Cell Count, 24 h, + MS-5, CD34+38+) of 2.62 nM, an EC50 ([6]; read-out: EC50 -Cell Count, 24 h, + MS-5, CD34+38−) of 2.3 nM and an EC50 ([6]; read-out: EC50 -Cell Count, 24 h, Alone, Bulk) of 2.19 nM. The EC50 ([6]; read-out: EC50 -Cell Count, 24 h, Alone, CD34+) was 2.15 nM, the EC50 ([6]; read-out: EC50 -Cell Count, 24 h, Alone, CD34+38+) was 2.13 nM and the EC50 ([6]; read-out: EC50 -Cell Count, 24 h, Alone, CD34+38−) was 2.13 nM. For the same compound, the MTD ([7]; female) was 0.317 mg/kg, the MTD ([7]; male) was 0.63 mg/kg and the IC50 ([8]; MV4-11, 24 h) was 24.1 nM. The IC50 ([8]; MV4-11, 48 h) was 7.29 nM, the IC50 ([8]; MV4-11, 72 h) was 5.6 nM and the “histopathology, females” value (Sprague-Dawley rats [9]) was “no microscopic effect”. The “histopathology, males” value (Sprague-Dawley rats [9]) was “intraluminal cellular debris in the epididymis” and the reticulocytes (Sprague-Dawley rats [9]) was “decreased reticulocytes”.

Source: paper PMC4091685 (Cancer chemotherapy and pharmacology, 2014)
